Source: ChEMBL document CHEMBL1157441, “Fungicidal activity of truncated analogues of dihydrosphingosine” (2008)
Values after ≈ are worked out from the molar mass of the structure shown. Active and inactive are the calls of the source.

Columns and labels:
Candida albicans [1] = test: Fungicidal activity against Candida albicans CAI4 in presence of 10 mM ascorbic acid; type: functional
How it was run: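 Overnight C. albicans culture diluted 1/400 in PBS, exposed to compound or DMSO with 10 mM ascorbic acid for 0 h and 5 h at 37°C. CFU counted on YPD agar after 2 days at 30°C. MFC defined as minimal concentration leaving under 1% survival versus DMSO control.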

Nakaseomyces glabratus = test: Fungicidal activity against Candida glabrata BG2; type: functional
How it was run: (§1)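 Overnight cultures diluted 1/400 in PBS, exposed to compound or DMSO without ascorbic acid for 0 h and 5 h at 37°C. Survivors counted as CFU on YPD agar after 2 days at 30°C. MFC taken as lowest concentration giving under 1% survival relative to DMSO control.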

Candida albicans [2] = test: Fungicidal activity against Candida albicans CAI4; type: functional; how it was run: as §1
Candida albicans [3] = test: Induction of endogenous ROS accumulation in Candida albicans CAI4 after 3 hrs by 2',7'-dichlorofluorescein diacetate staining; type: functional, organism-based
How it was run: (§2)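 Log-phase cells suspended in PBS and pre-incubated with compounds for 3 h at 37°C. Cells then washed in PBS and incubated with 2',7'-dichlorofluorescein diacetate for 3 h at 37°C. Cellular fluorescence read by fluorescence spectrometer, ex 485 nm / em 525 nm. Tested over a range of concentrations up to 100 µg/ml.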

Candida albicans [4] = test: Induction of endogenous ROS accumulation in Candida albicans CAI4 at 100 ug/ml after 3 hrs by 2',7'-dichlorofluorescein diacetate staining; type: functional, organism-based; how it was run: as §2

| SMILES | MFC (Candida albicans [1]) [µg/mL] | MFC (Nakaseomyces glabratus) [µg/mL] | MFC (Candida albicans [2]) [µg/mL] | Activity (Candida albicans [3]) | Activity (Candida albicans [4]) |
| --- | --- | --- | --- | --- | --- |
| CCCCCCCCCCCC[C@@H](O)[C@@H](N)CO | 10 | 0.5 (≈ 1.93 µM) | 0.5 (≈ 1.93 µM) | Active | – |
| CC[C@@H](O)[C@@H](N)CO | – | > 100 | > 100 | – | inactive |
| CCCCCCCCCCCCCC[C@@H](O)[C@@H](O)[C@@H](N)CO [PHYTOSPHINGOSINE] | 1 | 1 (≈ 3.15 µM) | 1 (≈ 3.15 µM) | Active | – |
| CCCCCCCCCCCCCCC[C@@H](O)[C@@H](N)CO [DIHYDROSPINGOSINE] | 5 | 1 (≈ 3.32 µM) | 5 (≈ 16.6 µM) | Active | – |
| CCCCCCCCC[C@@H](O)[C@@H](N)CO | > 25 | 10 (≈ 46 µM) | 10 (≈ 46 µM) | Active | – |
| CCCCCC[C@@H](O)[C@@H](N)CO | – | > 100 | > 100 | – | inactive |
| CCCCCCCCCCCCCC[C@@H](O)[C@@H](N)CO | 2 | 0.5 (≈ 1.74 µM) | 0.5 (≈ 1.74 µM) | Active | – |
